# Biological target: T1, OR2T4 (Homo sapiens) (UniProt Q8NH00)
# T1 sequence (whole entry): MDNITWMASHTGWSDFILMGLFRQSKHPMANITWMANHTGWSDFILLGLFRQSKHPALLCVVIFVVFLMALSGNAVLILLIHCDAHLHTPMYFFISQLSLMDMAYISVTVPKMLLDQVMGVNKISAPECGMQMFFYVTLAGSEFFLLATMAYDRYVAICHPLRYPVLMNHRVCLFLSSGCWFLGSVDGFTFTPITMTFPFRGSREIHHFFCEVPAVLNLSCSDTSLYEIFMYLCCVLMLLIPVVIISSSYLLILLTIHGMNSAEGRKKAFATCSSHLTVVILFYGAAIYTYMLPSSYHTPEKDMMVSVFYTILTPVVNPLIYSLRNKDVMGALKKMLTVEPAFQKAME
# Conditions: stereoisomer not certain
# In short: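 Whether a receptor–molecule pair is responsive (active) rests on the original authors' judgment that its measured signal was statistically different from baseline. Pairs without that judgment are non-responsive (inactive). Sources used varied assay methods, commonly transient luciferase assays in mammalian cell lines.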
# 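Further: active if original authors judged signal statistically different from baseline.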
row,SMILES,odorant receptor agonist call
1,CCCCCCCCCCCCCCC(=O)O,inactive
2,CC(C=O)Cc1ccc(C(C)(C)C)cc1 (stereo not given),active
3,CCCCCCCC(=O)OCC,inactive
4,CCCCCCCCCCCCCCCC(=O)OCC,inactive
5,CC(C)(C)c1ccccc1,inactive
6,CCCCCCCCCCCC(=O)O,inactive
7,CCCCCCCCCCCCCC(=O)OCC,inactive
8,CC(C)=CCCC(C)=CCCC(C)=CCO,inactive
9,C=C(C)C1CC=C(C)CC1 (stereo not given),inactive
10,CC(CC=O)c1ccccc1 (stereo not given),inactive
11,CCCCCCCCCCCCCC(=O)OC,inactive
12,CCCCCCCCCC(=O)OC,inactive
13,CCCCCCCCCCCCCCCC(=O)OC,inactive
14,C=C1CCC2CC1C2(C)C (stereo not given),inactive
15,CCCCCCCCCCCC(=O)OCC,inactive
16,CCCCCCCCCCCCCCCC(=O)[O-].[H+],inactive
17,CCC(=O)O,inactive
18,CCCCCCCCO,inactive
19,CC(O)C(=O)[O-].[H+] (stereo not given),inactive
20,CCCCCCC(=O)[O-].[H+],inactive

row,SMILES,odorant receptor agonist call
1,CCCCCCCC(=O)[O-].[H+],inactive
2,CCCC(=O)CC,inactive
3,CCCCCCCCCCCC(=O)OC,inactive
4,Cc1cccc(C)c1C,inactive
5,O=c1ccc2ccccc2o1,inactive
6,CCCCCCCCCC(=O)OCC,inactive
7,CCCCCCCC(=O)OC,inactive
8,CCCCCCCCCCCCCC(=O)O,inactive
9,CCCCOCC(C)O (stereo not given),inactive
10,CCCCC(=O)C(C)=O,inactive
11,CCCCCCCCCCCCCCCCCC(=O)OCC,inactive
12,CCCO,inactive
13,CCC(O)CC,inactive
14,CCCCCCCCCCCCCCCCCC(=O)OC,inactive
15,CCCCCCCCCCCCO,inactive
16,CCC(C)CO (stereo not given),inactive
17,CCCCCCCCCCCCCCCCCC(=O)[O-].[H+],inactive
18,Cc1cnc(C)cn1,inactive
19,CC(=O)O,inactive
20,COc1ccc2[nH]cc(CCNC(C)=O)c2c1,inactive
